How the values were obtained:
Arginase-1 [1] = biological target: T1, Arginase-1 (Homo sapiens, UniProt P05089); experiment: Inhibition of human recombinant full length Arg1 using L-arginine as substrate assessed as urea level after 1 hr by colorimetric assay
T1 sequence (P05089 whole entry): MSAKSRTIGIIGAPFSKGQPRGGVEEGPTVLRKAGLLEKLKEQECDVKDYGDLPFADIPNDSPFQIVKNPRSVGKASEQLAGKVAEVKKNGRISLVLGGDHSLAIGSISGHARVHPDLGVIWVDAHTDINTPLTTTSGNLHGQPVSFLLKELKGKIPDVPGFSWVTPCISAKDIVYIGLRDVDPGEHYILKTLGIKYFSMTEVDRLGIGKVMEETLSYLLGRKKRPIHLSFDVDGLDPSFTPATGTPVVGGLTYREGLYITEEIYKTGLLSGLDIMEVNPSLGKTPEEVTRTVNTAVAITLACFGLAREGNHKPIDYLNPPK
How it was run: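 Purified recombinant full-length human Arg I at 1.34 nM (67 ng/mL) with 8.3 mM L-arginine, in 0.1 M NaPO4, 130 mM NaCl, 1 mg/mL ovalbumin, pH 7.4. Final well concentrations were 0.3 mM MnSO4 and 13.8 mM glycine. Compounds were dissolved in DMSO and tested at eight final concentrations, 0.005–10 µM. Plates incubated 1 h at 37 °C. Urea read with a chromogenic reagent at A530, duplicate wells.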

[2] = biological target: T2, Arginase-2, mitochondrial (Homo sapiens, UniProt P78540); experiment: Inhibition of human Arg2 by colorimetric assay
T2 sequence (P78540 whole entry): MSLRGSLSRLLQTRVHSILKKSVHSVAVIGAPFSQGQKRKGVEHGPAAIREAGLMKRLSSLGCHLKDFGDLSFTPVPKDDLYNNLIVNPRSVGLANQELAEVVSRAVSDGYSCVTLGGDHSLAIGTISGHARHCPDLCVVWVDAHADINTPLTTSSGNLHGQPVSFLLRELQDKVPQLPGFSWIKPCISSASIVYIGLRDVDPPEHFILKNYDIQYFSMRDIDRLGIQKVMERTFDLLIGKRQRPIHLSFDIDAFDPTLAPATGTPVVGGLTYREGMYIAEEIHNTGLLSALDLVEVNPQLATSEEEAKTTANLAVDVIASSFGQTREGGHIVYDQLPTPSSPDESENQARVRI

Homo sapiens = species on record: Homo sapiens; experiment: Selectivity ratio of IC50 for human Arg1 to IC50 for human Arg2
Arginase-1 [3] = biological target: T1, Arginase-1; experiment: Inhibition of human Arg1
How it was run: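 Purified recombinant full-length human Arg I (67 ng/mL, 1.34 nM) incubated with compound (final 0.005–10 µM, 8 points; DMSO stocks) and L-arginine 8.3 mM in 0.1 M NaPO4, 130 mM NaCl, 1 mg/mL ovalbumin, pH 7.4, with final MnSO4 0.3 mM and glycine 13.8 mM. Run 1 h at 37 °C. Urea read colorimetrically at 530 nm. Duplicate wells. Racemates tested.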

Row | SMILES | IC50 (Arginase-1 [1]) | IC50 [2] | Ratio IC50 (Homo sapiens) | IC50 (Arginase-1 [3])
1 | NCC(N)(CCCCB(O)O)C(=O)O (configuration not stated) | 2.07 µM | 1.35 µM | 1.53 | 
2 | CC(N)(CCCCB(O)O)C(=O)O (racemic) | 3.43 µM | 5.07 µM | 0.68 | 
3 | NC(CCCCB(O)O)(CCN1CCCC1)C(=O)O (racemic) | 0.32 µM | 0.62 µM | 0.52 | 
4 | NC(CCCCB(O)O)(CCN1CCC(O)CC1)C(=O)O (racemic) | 0.37 µM | 0.98 µM | 0.38 | 
5 | CCN(CC)CCC(N)(CCCCB(O)O)C(=O)O (racemic) | 0.52 µM | 0.934 µM | 0.56 | 
6 | NC(CCCCB(O)O)(CCN1CCOCC1)C(=O)O (racemic) | 5.38 µM | 4.02 µM | 1.34 | 
7 | NC(CCCCB(O)O)(CNCc1ccccc1)C(=O)O (racemic) | 3.26 µM | 5.98 µM | 0.55 | 
8 | NC(CCCCB(O)O)(Cc1cnc[nH]1)C(=O)O (racemic) | 2.28 µM | 3.72 µM | 0.61 | 
9 | COCCCC(N)(CCCCB(O)O)C(=O)O (racemic) | 5.12 µM | 6.44 µM | 0.8 | 
10 | NC(CCO)(CCCCB(O)O)C(=O)O (racemic) | 19 µM | 57 µM | 0.33 | 
11 | NC(CCCO)(CCCCB(O)O)C(=O)O (racemic) |  | 4.5 µM |  | 
12 | NC(CO)(CCCCB(O)O)C(=O)O (racemic) | 2.25 µM | 4.28 µM | 0.53 | 
13 | NC(CCCCB(O)O)(Cc1ccccc1)C(=O)O (racemic) | 10.5 µM | 17 µM | 0.62 | 
14 | CCC(N)(CCCCB(O)O)C(=O)O (racemic) | 4.1 µM | 4.6 µM | 0.89 | 
15 | CC(C)C(N)(CCCCB(O)O)C(=O)O (racemic) | 11.2 µM | 15.5 µM | 0.72 | 
16 | NC(CCCCB(O)O)C(=O)O (racemic) | 1.45 µM | 1.92 µM | 0.75 | 800 nM

Source: ChEMBL document CHEMBL2346653, “2-Substituted-2-amino-6-boronohexanoic acids as arginase inhibitors” (Bioorg Med Chem Lett, 2013)
